Laboratory results as given in ChEMBL document CHEMBL3124806, “Imidazopyridine-fused [1,3]-diazepinones: synthesis and antiproliferative activity” (Eur J Med Chem, 2014).

Legend:
Format in all cases: functional
BT-549 = test: Cytotoxicity against human BT549 cells assessed as cell growth at 10 uM after 48 hrs by SRB assay relative to untreated control; settings: BT-549, 48 h, read-out: Activity
Method in brief: (§1)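 NCI-60 panel screen at a single concentration of 10 μM with 48 h incubation. Cell density measured by sulforhodamine B protein-binding dye and read spectrophotometrically. Growth expressed as percent of untreated control cells.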

[1] = Cytotoxicity against human Hs578T cells assessed as cell growth at 10 uM after 48 hrs by SRB assay relative to untreated control; settings: Hs-578T, read-out: Activity; method in brief: as §1
MDA-MB-231 = test: Cytotoxicity against human MDA-MB-231 cells assessed as cell growth at 10 uM after 48 hrs by SRB assay relative to untreated control; settings: MDA-MB-231, 48 h, read-out: Activity
Method in brief: (§2)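 NCI-60 one-dose screen: each agent added at 10 µM, cultures incubated 48 h. Endpoint by sulforhodamine B protein-binding dye read spectrophotometrically; growth expressed as percent of untreated control cells.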

PC-3 = test: Cytotoxicity against human PC3 cells assessed as cell growth at 10 uM after 48 hrs by SRB assay relative to untreated control; settings: PC-3, 48 h, read-out: Activity; method in brief: as §2
RXF 393 = test: Cytotoxicity against human RXF393 cells assessed as cell growth at 10 uM after 48 hrs by SRB assay relative to untreated control; settings: RXF 393, 48 h, read-out: Activity; method in brief: as §2
CAKI-1 = test: Cytotoxicity against human Caki1 cells assessed as cell growth at 10 uM after 48 hrs by SRB assay relative to untreated control; settings: CAKI-1, 48 h, read-out: Activity; method in brief: as §1
SK-OV-3 = test: Cytotoxicity against human SKOV3 cells assessed as cell growth at 10 uM after 48 hrs by SRB assay relative to untreated control; settings: SK-OV-3, 48 h, read-out: Activity
Method in brief: (§3)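 NCI-60 single-dose screen. Compounds were added to the cultures at 10 μM and incubated for 48 h. The end point was sulforhodamine B protein staining read spectrophotometrically. Growth is reported as percent of untreated control cells.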

[2] = Cytotoxicity against human NCI-ADR-RES cells assessed as cell growth at 10 uM after 48 hrs by SRB assay relative to untreated control; settings: read-out: Activity; method in brief: as §2
OVCAR-8 = test: Cytotoxicity against human OVCAR8 cells assessed as cell growth at 10 uM after 48 hrs by SRB assay relative to untreated control; settings: OVCAR-8, 48 h, read-out: Activity; method in brief: as §2
[3] = Cytotoxicity against human OVCAR5 cells assessed as cell growth at 10 uM after 48 hrs by SRB assay relative to untreated control; settings: OVCAR-5, 48 h, read-out: Activity; method in brief: as §2
[4] = Cytotoxicity against human OVCAR4 cells assessed as cell growth at 10 uM after 48 hrs by SRB assay relative to untreated control; settings: OVCAR-4, 48 h, read-out: Activity; method in brief: as §2
IGROV-1 = test: Cytotoxicity against human IGROV1 cells assessed as cell growth at 10 uM after 48 hrs by SRB assay relative to untreated control; settings: IGROV-1, 48 h, read-out: Activity; method in brief: as §1
UACC-62 = test: Cytotoxicity against human UACC62 cells assessed as cell growth at 10 uM after 48 hrs by SRB assay relative to untreated control; settings: UACC-62, 48 h, read-out: Activity; method in brief: as §3
SK-MEL-5 = test: Cytotoxicity against human SK-MEL-5 cells assessed as cell growth at 10 uM after 48 hrs by SRB assay relative to untreated control; settings: SK-MEL-5, 48 h, read-out: Activity; method in brief: as §3
MDA-MB-435 = test: Cytotoxicity against human MDA-MB-435 cells assessed as cell growth at 10 uM after 48 hrs by SRB assay relative to untreated control; settings: MDA-MB-435, 48 h, read-out: Activity; method in brief: as §2
Malme-3M = test: Cytotoxicity against human MALME-3M cells assessed as cell growth at 10 uM after 48 hrs by SRB assay relative to untreated control; settings: read-out: Activity; method in brief: as §1
LOX IMVI = test: Cytotoxicity against human LOXIMVI cells assessed as cell growth at 10 uM after 48 hrs by SRB assay relative to untreated control; settings: read-out: Activity; method in brief: as §1
U-251 = test: Cytotoxicity against human U251 cells assessed as cell growth at 10 uM after 48 hrs by SRB assay relative to untreated control; settings: U-251, 48 h, read-out: Activity; method in brief: as §3
SNB-75 = test: Cytotoxicity against human SNB75 cells assessed as cell growth at 10 uM after 48 hrs by SRB assay relative to untreated control; settings: SNB-75, 48 h, read-out: Activity; method in brief: as §3
SF-539 = test: Cytotoxicity against human SF539 cells assessed as cell growth at 10 uM after 48 hrs by SRB assay relative to untreated control; settings: SF-539, 48 h, read-out: Activity; method in brief: as §2
SF-295 = test: Cytotoxicity against human SF295 cells assessed as cell growth at 10 uM after 48 hrs by SRB assay relative to untreated control; settings: SF-295, 48 h, read-out: Activity; method in brief: as §2
SW-620 = test: Cytotoxicity against human SW620 cells assessed as cell growth at 10 uM after 48 hrs by SRB assay relative to untreated control; settings: SW-620, 48 h, read-out: Activity; method in brief: as §3
HT-29 = test: Cytotoxicity against human HT-29 cells assessed as cell growth at 10 uM after 48 hrs by SRB assay relative to untreated control; settings: HT-29, 48 h, read-out: Activity; method in brief: as §1
NCI-H522 = test: Cytotoxicity against human NCI-H522 cells assessed as cell growth at 10 uM after 48 hrs by SRB assay relative to untreated control; settings: NCI-H522, 48 h, read-out: Activity; method in brief: as §2
NCI-H322M = test: Cytotoxicity against human NCI-H322M cells assessed as cell growth at 10 uM after 48 hrs by SRB assay relative to untreated control; settings: read-out: Activity; method in brief: as §2
NCI-H23 = test: Cytotoxicity against human NCI-H23 cells assessed as cell growth at 10 uM after 48 hrs by SRB assay relative to untreated control; settings: NCI-H23, 48 h, read-out: Activity; method in brief: as §2
NCI-H226 = test: Cytotoxicity against human NCI-H226 cells assessed as cell growth at 10 uM after 48 hrs by SRB assay relative to untreated control; settings: NCI-H226, 48 h, read-out: Activity; method in brief: as §2
HOP-92 = test: Cytotoxicity against human HOP92 cells assessed as cell growth at 10 uM after 48 hrs by SRB assay relative to untreated control; settings: HOP-92, 48 h, read-out: Activity; method in brief: as §1
HOP-62 = test: Cytotoxicity against human HOP62 cells assessed as cell growth at 10 uM after 48 hrs by SRB assay relative to untreated control; settings: HOP-62, 48 h, read-out: Activity; method in brief: as §1
RPMI-8226 = test: Cytotoxicity against human RPMI8226 cells assessed as cell growth at 10 uM after 48 hrs by SRB assay relative to untreated control; settings: RPMI-8226, 48 h, read-out: Activity; method in brief: as §2
CCRF-CEM = test: Cytotoxicity against human CCRF-CEM cells assessed as cell growth at 10 uM after 48 hrs by SRB assay relative to untreated control; settings: read-out: Activity; method in brief: as §1

Row | Structure (SMILES) | growth at 10 µM (BT-549) | growth at 10 µM [1] | growth at 10 µM (MDA-MB-231) | growth at 10 µM (PC-3) | growth at 10 µM (RXF 393) | growth at 10 µM (CAKI-1) | growth at 10 µM (SK-OV-3) | growth at 10 µM [2] | growth at 10 µM (OVCAR-8) | growth at 10 µM [3] | growth at 10 µM [4] | growth at 10 µM (IGROV-1) | growth at 10 µM (UACC-62) | growth at 10 µM (SK-MEL-5) | growth at 10 µM (MDA-MB-435) | growth at 10 µM (Malme-3M) | growth at 10 µM (LOX IMVI) | growth at 10 µM (U-251) | growth at 10 µM (SNB-75) | growth at 10 µM (SF-539) | other results
1 | COc1ccc(C2=Nc3nc4ccccn4c3C(=O)[C@H](Cc3ccccc3)N2)cc1 | 85.3% | 96.4% | 121% | 91.8% | 107% | 87.7% | 110% | 89.2% | 91.4% | 107% | 112% | 107% | 99.5% | 104% | 51.4% | 97.6% | 95.2% | 95.3% | 77.5% | 97.2% | growth at 10 µM (SF-295): 92.5%; growth at 10 µM (SW-620): 100%; growth at 10 µM (HT-29): 117%; growth at 10 µM (NCI-H522): 94.7%; growth at 10 µM (NCI-H322M): 106%; growth at 10 µM (NCI-H23): 92%; growth at 10 µM (NCI-H226): 98.6%; growth at 10 µM (HOP-92): 95.6%; growth at 10 µM (HOP-62): 88.2%; growth at 10 µM (RPMI-8226): 98.1%; growth at 10 µM (CCRF-CEM): 99.4%
2 | Cc1ccc(C2=Nc3nc4ccccn4c3C(=O)[C@@H]3CCCN23)cc1 | 94.2% | 94% | 93.8% | 81.9% | 85.2% | 91.8% | 106% | 94.9% | 98.1% | 91.1% | 98.2% | 99.7% | 101% | 92.5% | 91.1% | 102% | 87.4% | 99.1% | 90% | 92.5% | growth at 10 µM (SF-295): 96.7%; growth at 10 µM (SW-620): 101%; growth at 10 µM (HT-29): 101%; growth at 10 µM (NCI-H522): 102%; growth at 10 µM (NCI-H322M): 104%; growth at 10 µM (NCI-H23): 92%; growth at 10 µM (NCI-H226): 86.5%; growth at 10 µM (HOP-92): 78.3%; growth at 10 µM (HOP-62): 82.9%; growth at 10 µM (RPMI-8226): 105%; growth at 10 µM (CCRF-CEM): 50.2%
3 | C[C@@H]1NC(c2ccc(Br)cc2)=Nc2nc3ccccn3c2C1=O | 49.3% | 71.3% | 52.7% | 63.2% | 68.2% | 44.1% | 72% | 39.4% | 72.5% | 82.4% | 77.5% | 43.1% | 49.2% | 31.9% | -13% | 51.8% | 52.4% | 54% | 50.2% | 74.7% | growth at 10 µM (SF-295): 40.9%; growth at 10 µM (SW-620): 38%; growth at 10 µM (HT-29): 17.5%; growth at 10 µM (NCI-H522): 34.8%; growth at 10 µM (NCI-H322M): 74%; growth at 10 µM (NCI-H23): 53.7%; growth at 10 µM (NCI-H226): 68.3%; growth at 10 µM (HOP-92): 59.5%; growth at 10 µM (HOP-62): 55.8%; growth at 10 µM (RPMI-8226): 94%; growth at 10 µM (CCRF-CEM): 79.4%
